# Source: PubChem
# MrgX1 antag: human MrgX1 receptor antagonism, primary screen; 1.3% of 310,000 active; Q96LB2; B-score at 10 µM; MRGX1-HEK293 calcium flux, Fluo-4, BAM8-22 antagonism; stronger effect = lower value;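 active means calcium-response B-score plate-corrected more than 3 library SD below zero, starting fluorescence within 5 deviations, no agonist response on first addition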;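 further: peak minus trough fluorescence over baseline after final BAM8-22 challenge near maximal dose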
# Target sequence (Q96LB2 whole entry, looked up): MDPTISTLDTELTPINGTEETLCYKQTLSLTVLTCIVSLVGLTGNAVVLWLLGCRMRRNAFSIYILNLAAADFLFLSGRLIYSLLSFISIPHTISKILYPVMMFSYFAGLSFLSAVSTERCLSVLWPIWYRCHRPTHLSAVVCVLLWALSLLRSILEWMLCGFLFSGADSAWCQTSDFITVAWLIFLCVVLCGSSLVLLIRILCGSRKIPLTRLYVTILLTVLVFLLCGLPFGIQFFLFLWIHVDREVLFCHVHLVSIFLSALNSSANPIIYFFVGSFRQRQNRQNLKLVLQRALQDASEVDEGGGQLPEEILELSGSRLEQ
# RGS4 act: RGS4 potentiation or activation. HEK293 M3R/inducible RGS4, carbachol calcium flux Fluo4; stronger effect = lower value. B-score at 10 µM. 0.92% of 310,000 active. AID 463111;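 active means B-score of the integrated calcium signal more than 4 SD below the library mean, with starting fluorescence not abnormally high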;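 further: negative B-score means reduced calcium response which marks RGS4 activation or potentiation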
#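 Material: Inducible-RGS4 HEK293 cells carrying M3 receptor; also added: carbachol at ECmax as muscarinic agonist stimulus; incubation: compound preincubation 20 min at room temperature before agonist; signal: Fluo4-AM (2 µM) calcium-flux fluorescence, kinetic read; measure: integrated calcium ratio converted to B score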
# MrgX1 ag: human MrgX1 receptor agonism, primary screen; 0.44% of 310,000 active; B-score at 10 µM; AID 588627; Q96LB2; MrgX1-HEK293 cells, Fluo-4 calcium fluorescence, agonist mode; stronger effect = higher value;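 active means calcium response B-score plate-corrected fluorescence ratio at least 3 library SD, with starting fluorescence B-score inside 5 SD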
#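 Test system: HEK293 cells stably expressing human MrgX1 receptor; Input: fifteen thousand cells per well; Dosing: compound delivered in addition one of three; Schedule: overnight seeding, then 1 h dark dye loading; Technique: Fluo-4 NW calcium fluorescence; Measure: B-scored fluorescence response ratio; Controls: positive and negative controls per plate.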
# MrgX1 allo act: allosterically activates human MrgX1 receptor signaling | MrgX1-HEK293, Fluo-4 calcium flux, FDSS; stronger effect = higher value | B-score at 10 µM | 0.63% of 310,000 active | AID 588675;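 active means plate-corrected calcium response at least 3 library SD above typical, normal starting fluorescence, not activating the receptor alone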;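 further: compound read alongside a low EC10 to EC30 dose of BAM8-22 agonist; peak minus trough fluorescence over baseline measured at the second addition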
# RGS4 inh: inhibitors of human RGS4 | AID 463165 | HEK293 M3R/RGS4 inducible, Fluo-4 calcium flux; stronger effect = higher value; triggered by carbachol at its EC20 | 0.45% of 310,000 active | P49798 | B-score at 10 µM;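 active means B-score, a plate-corrected calcium signal, over three deviations above library mean, with baseline fluorescence within five deviations of library mean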;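 further: RGS4 expression induced by doxycycline in cells with stable M3 receptor; B-score is computed from the integrated fluorescence ratio over baseline after carbachol; higher B-score means a larger calcium signal and so more RGS4 inhibition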
# Target sequence (P49798 whole entry, looked up): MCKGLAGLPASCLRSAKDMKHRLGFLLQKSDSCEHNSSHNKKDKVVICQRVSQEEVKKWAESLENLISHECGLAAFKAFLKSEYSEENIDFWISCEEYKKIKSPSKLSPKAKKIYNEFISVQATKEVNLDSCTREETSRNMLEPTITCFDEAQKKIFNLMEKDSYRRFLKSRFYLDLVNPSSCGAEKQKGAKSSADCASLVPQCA
# MrgX1 ant reconf: confirmation of human MrgX1 receptor antagonists | MrgX1-HEK293, BAM8-22 calcium flux, Fluo-4; stronger effect = lower value | 19% of 2,300 active | remaining BAM8-22 calcium response % of control (stronger effect = lower value), % at 10 µM | shares compounds with MrgX1 antag;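 active means remaining agonist calcium response no higher than 100% minus 3 SD of agonist-only control wells, with starting fluorescence near control levels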;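 further: agonist BAM8-22 given at a near maximal EC90 to ECmax level; peak minus minimum fluorescence divided by baseline after agonist addition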
# HEK293 Ca flux: MrgX1 antagonist counter-screen hit in parental HEK293 cells | Fluo-4 calcium fluorescence, FDSS | fluorescence ratio F(max-min)/F0 at 10 µM | AID 624111 | 2% of 4,000 active | shares compounds with MrgX1 antag;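 active means duplicate-averaged calcium fluorescence ratio at least three times the standard deviation of buffer wells, a nonspecific response in parental cells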
# HEK293 Ca counter: MrgX1 allosteric activator counter-screen hit in parental HEK293 cells; shares compounds with MrgX1 antag; parental HEK293 calcium flux, Fluo-4 fluorescence ratio; stronger effect = higher value; fluorescence ratio F(max-min)/F0 at 10 µM; 0.4% of 4,000 active;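 active means calcium fluorescence ratio, averaged over duplicates, at least 3 SD of the buffer-well ratio, meaning a nonspecific response in receptor-free cells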;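 further: untransfected parental HEK293 lacking MrgX1 used as counterscreen for MrgX1 allosteric activators; fluorescence change taken during the second addition on a kinetic imager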
# HEK293 Ca cntr2: MrgX1 activator counter-screen hit in parental HEK293 cells; shares compounds with MrgX1 antag; Fluo-4 calcium fluorescence (FDSS); stronger effect = higher value; fluorescence ratio F(max-min)/F0 at 10 µM; 8.7% of 4,000 active; AID 624115;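 active means calcium fluorescence ratio at least three times the spread of buffer wells, meaning a non-specific response in parental cells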
# Numbers without * were called inactive; i = inactive; x = no result given. Compounds with a hit are over-represented: about 3.5% of the library has one in this group of screens.
SMILES,MrgX1 antag,RGS4 act,MrgX1 ag,MrgX1 allo act,RGS4 inh,MrgX1 ant reconf,HEK293 Ca flux,HEK293 Ca counter,HEK293 Ca cntr2
COc1cc(/C=N/N2CCN(c3ccccc3OC)CC2)ccc1OC(C)=O,i,i,i,i,i,x,x,x,x
COc1ccccc1N1N=C(c2ccc([N+](=O)[O-])cc2)CC1c1ccccc1 (centres undefined),-15*,i,i,i,i,i,0.69*,i,i
C=CCn1c(CCC(O)CCCCC)n[nH]c1=S (centres undefined),i,i,i,i,i,x,x,x,x
Cc1ccc(NC(=S)NCc2ccc3c(c2)cc(C)n3C)c(C)c1,i,i,i,i,i,x,x,x,x
COc1ccccc1Cn1c(=S)[nH]c2ccc(F)cc2c1=O,i,i,i,i,i,x,x,x,x
Cc1cccc(N(C)c2cc(C)nc3ncnn23)c1,i,i,i,i,i,x,x,x,x
O=C(NCCC1=CCCCC1)c1cc(-c2ccccn2)nc2ccccc12,i,i,i,i,i,x,x,x,x
NC(CC(=O)O)c1cccc(OCc2ccccc2)c1 (centres undefined),-5.4*,x,i,i,x,75%*,i,i,i
O=C(NCc1ccco1)c1cnn2c(C(F)(F)F)cc(-c3ccccc3)nc12,-4.7*,i,i,i,i,i,i,i,i
CCC(=O)N1CCN(c2ccc(NC(=O)c3ccco3)cc2Cl)CC1,x,i,x,x,i,x,x,x,x
Cc1cc(S(=O)(=O)n2ccnc2)c(Cl)cc1Cl,i,i,i,i,i,x,x,x,x
Cc1ccc(/C=N/N2CCN(Cc3ccccc3)CC2)cc1,i,i,i,i,i,x,x,x,x
O=C(NC(=S)NCCN1CCOCC1)c1ccccc1Cl,-4.9*,i,i,i,i,i,i,i,i
CCCCn1c(N)c(N(CCOC)C(=O)c2ccc(C)c(S(=O)(=O)N3CCCCC3)c2)c(=O)[nH]c1=O,i,i,i,i,i,x,x,x,x
CC(=O)NS(=O)(=O)c1ccc(NC(=O)c2cccc3ccccc23)cc1,i,i,i,i,i,x,x,x,x
O=C(CCS(=O)(=O)c1ccc(Br)cc1)N1CCN(c2ccccc2F)CC1,-5.4*,x,i,i,x,i,i,i,i
CC(Oc1ccc(F)cc1)C(=O)Oc1ccc(N(C)S(=O)(=O)c2ccccc2)cc1 (centres undefined),i,i,i,i,i,x,x,x,x
O=C1CC(NS(=O)(=O)c2ccc([N+](=O)[O-])cc2)CN1c1ccc(Cl)cc1 (centres undefined),i,i,i,i,i,x,x,x,x
O=[N+]([O-])c1ccc(Cl)c(S(=O)(=O)Nc2ccc(-c3ccc(N4CCCC4)nn3)cc2)c1,i,i,i,i,i,x,x,x,x
CC(C)(C)N1CC(C(=O)Nc2ccc(S(N)(=O)=O)cc2)CC1=O (centres undefined),-4.9*,i,i,i,i,i,i,i,i
Cc1ccc(NC(=O)CCc2nnc3ccc(N4CCC(C)CC4)nn23)nc1,-7.4*,i,i,i,i,i,i,i,i
COCCCNC(=O)CN1C(=O)COc2ccc(S(=O)(=O)N3CCCCCC3)cc21,i,i,i,i,i,x,x,x,x
CC(=O)Nc1ccc(SCC(=O)OCC(=O)NC(=O)NCc2ccco2)cc1,i,i,i,i,i,x,x,x,x
C[C@@]12C(=O)Nc3cc(F)ccc3C(=O)N1[C@H]1c3ccccc3OC[C@@H]1[C@@H]2c1ccccc1,-6.2*,x,i,i,x,82%*,i,i,i
CCOC(=O)CN1C(=O)N(CC(=O)OCC)C(c2ccccc2)(c2ccccc2)C1=O,i,i,i,i,i,x,x,x,x
SMILES,MrgX1 antag,RGS4 act,MrgX1 ag,MrgX1 allo act,RGS4 inh,MrgX1 ant reconf,HEK293 Ca flux,HEK293 Ca counter,HEK293 Ca cntr2
O=C(Cn1nnc(-c2ccccc2)n1)Nc1cccc(S(=O)(=O)N2CCOCC2)c1,-4.8*,i,i,i,i,70%*,i,i,i
O=C(NCCc1ccccc1)C1CCC(CNS(=O)(=O)c2ccc(F)cc2)CC1 (centres undefined),i,i,i,i,i,x,x,x,x
CC1CCc2sc(C(=O)OCC(=O)NCc3ccc(F)cc3)cc2C1 (centres undefined),-21*,i,i,i,i,i,i,i,i
O=C(CSc1nc2ccccc2[nH]1)c1c[nH]c2ccccc12,-5.7*,i,i,i,i,i,i,i,i
O=C(CC(=O)Nc1nc(C23CC4CC(CC(C4)C2)C3)cs1)NCCO,-5.7*,i,i,i,i,65%*,i,i,i
CCOC(=O)c1cnc2ccc(C(=O)OC)cc2c1Nc1ccc(C(=O)O)cc1,i,i,i,i,i,x,x,x,x
c1ccc(CSc2nnc(Cc3ccccn3)o2)cc1,-7.8*,i,i,i,i,i,i,i,i
O=C(NCc1ccc2c(c1)OCO2)c1cccc(Cl)c1,-5.2*,i,i,i,i,i,i,i,i
CCOC(=O)C1CCCN(S(=O)(=O)c2cc3c4c(c2)CCN4C(=O)CC3)C1 (centres undefined),-4.8*,i,i,i,i,i,i,i,i
Fc1cccc(Cc2noc(CN3CCCCC3CCc3ccccn3)n2)c1 (centres undefined),i,i,i,i,i,x,x,x,x
C=CCn1c(SCC(=O)Nc2cc(C)on2)nnc1C1COc2ccccc2O1 (centres undefined),-6.1*,i,i,i,i,85%*,i,i,i
CSc1nc2c(c(-c3ccccc3)c1C#N)CCC2,-6.5*,i,i,i,i,i,i,i,i
Cc1cc(-c2ccccc2)n2ncc(-c3ccccc3)c2n1,i,i,i,i,i,x,x,x,x
Cc1cc(C)nc(/N=C(\N)Nc2ccc([N+](=O)[O-])cc2)n1,i,i,i,i,i,x,x,x,x
O=C(Nc1ccc(S(=O)(=O)Nc2nccs2)cc1)c1cc(-c2ccccc2)nc2ccccc12,i,i,i,i,i,x,x,x,x
O=C(CSC1=NCCS1)N1CCN(c2ccc(Cl)cc2)CC1,-6.3*,i,i,i,i,i,i,i,i
